The source made the active and inactive calls. No cut-off for these calls is given here.
Experiments:
MDA-MB-231 = test: Cytotoxic activity against human MDA-MB-231 cells assessed as inhibition of cell proliferation incubated for 72 hrs by MTT assay; assay type: functional, cell-based
Procedure, shortened: (§1)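 MTT cell survival assay. IC50 is the concentration that inhibits tumour cell proliferation by 50%, read from cell survival curves. Values are given as mean ± SD of three independent experiments.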

[1] = Cytotoxic activity against human MCF10A cells assessed as inhibition of cell proliferation incubated for 72 hrs by MTT assay; assay type: cell-based; settings: mcf-10a; procedure, shortened: as §1
MCF7 = test: Cytotoxic activity against human MCF7 cells assessed as inhibition of cell proliferation incubated for 72 hrs by MTT assay; assay type: functional, cell-based; settings: MCF7, 72 h; procedure, shortened: as §1
Mus musculus = test: Toxic diuretic effect in 12 hrs fasted CD1 mouse assessed as increase in urine output at 10 mg/kg, ip measured 0 to 6 hrs post dose relative to untreated control; assay type: toxicity, organism-based; settings: in vivo
Procedure, shortened: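 Female CD-1 mice fasted 12 h, then given compound IP at 10 mg/kg in PEG/EtOH/H2O (54:14:32). Vehicle control group included. Mice were housed singly in metabolic cages with free access to water. Voided urine was collected in graduated tubes under the cages over 0–6 h and 6–24 h after injection.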

HT-29 = test: Cytotoxic activity against human HT-29 cells assessed as inhibition of cell proliferation incubated for 72 hrs by MTT assay; assay type: functional, cell-based; settings: HT-29, 72 h; procedure, shortened: as §1
[2] = Cytotoxic activity against human SF188 cells assessed as inhibition of cell proliferation incubated for 72 hrs by MTT assay; assay type: functional, cell-based; settings: SF-188, 72 h; procedure, shortened: as §1
[3] = Cytotoxic activity against human GBM10 cells assessed as inhibition of cell proliferation incubated for 72 hrs by MTT assay; assay type: functional, cell-based; settings: GBM10, 72 h; procedure, shortened: as §1
[4] = Cytotoxic activity against human SKBR3 cells assessed as inhibition of cell proliferation incubated for 72 hrs by MTT assay; assay type: functional, cell-based; settings: SK-BR-3, 72 h; procedure, shortened: as §1
MDA-MB-468 = test: Cytotoxic activity against human MDA-MB-468 cells assessed as inhibition of cell proliferation incubated for 72 hrs by MTT assay; assay type: functional, cell-based; settings: MDA-MB-468, 72 h; procedure, shortened: as §1
[5] = Cytotoxic activity against human HT1080 cells assessed as inhibition of cell proliferation incubated for 72 hrs by MTT assay; assay type: functional, cell-based; settings: HT-1080, 72 h; procedure, shortened: as §1
[6] = Cytotoxic activity against human H1299 cells assessed as inhibition of cell proliferation incubated for 72 hrs by MTT assay; assay type: functional, cell-based; settings: NCI-H1299, 72 h; procedure, shortened: as §1
[7] = Cytotoxic activity against human HCT116 cells assessed as inhibition of cell proliferation incubated for 72 hrs by MTT assay; assay type: functional, cell-based; settings: HCT-116, 72 h; procedure, shortened: as §1

Row | Compound | growth inhibition (GI) (MDA-MB-231) | Activity [1] | IC50 (MDA-MB-231; MDA-MB-231, 72 h) | IC50 (MCF7) | fold change (FC) (Mus musculus) | IC50 (HT-29) | IC50 [2] | IC50 [3] | IC50 [4] | IC50 (MDA-MB-468) | IC50 [5] | IC50 [6] | IC50 [7]
1 | N[C@H]1C(O)O[C@H](CO)[C@@H](O)[C@@H]1O (stereo partly drawn) [GLUCOSAMINE] | inactive | Non-toxic |  |  |  |  |  |  |  |  |  |  | 
2 | C=C(CC)C(=O)c1ccc(OCC(=O)O)c(Cl)c1Cl [ETHACRYNIC ACID] |  |  | 45.2 µM | 28.9 µM | <= 6 | 62.4 µM | 31.7 µM | 29.9 µM | 34.2 µM | 81.5 µM | 54.5 µM | 44.3 µM | 30.2 µM

— ChEMBL document CHEMBL3797027, “Potent anti-proliferative actions of a non-diuretic glucosamine derivative of ethacrynic acid” (Bioorg Med Chem Lett, 2016)
